For 25 molecules, MIC, viability and Selectivity Index results are on record in ChEMBL document CHEMBL1641521, “Design, synthesis and antimycobacterial activities of 1-methyl-2-alkenyl-4(1H)-quinolones” (Bioorg Med Chem, 2011).

Series [1] relates to Mycolicibacterium smegmatis. Description: Antimycobacterial activity against Mycobacterium smegmatis ATCC 19420 after 72 hrs by broth microtiter dilution method. Type of series: functional. Conditions: ATCC 19420, 72 h. The procedure, abridged:
(§1)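 Twofold serial dilution in cation-adjusted Mueller–Hinton broth, final 128–0.25 mg/L, compounds first dissolved in DMSO. Strains grown on Columbia blood agar with 7% defibrinated horse blood; inoculum 5 x 10^5 cfu/mL from 0.5 McFarland suspension in 0.9% NaCl. Three runs in duplicate.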

The nature of series [2]: Cytotoxicity against human MRC5 cells assessed as metabolic active cells at 100 uM after 72 hrs by XTT assay relative to control. The class given is ADME, cell-based. The following applies: read-out: Activity. The procedure, abridged: (§2)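 MRC-5 human diploid embryonic lung cells seeded at 5 × 10^4 cells/well, grown 24 h, then exposed 72 h at 37 °C, 5% CO2 to compound. Ethanol stocks were diluted with buffer or water; 0.1% ethanol served as solvent control. XTT added, 4 h further, absorbance 490 nm minus 655 nm reference. Viability given as % of solvent control; triplicate on two plates, n = 6, mean ± SEM.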

Series [3] is described as follows: Cytotoxicity against human MRC5 cells assessed as metabolic active cells at 30 uM after 72 hrs by XTT assay relative to control. The class given is ADME, cell-based. Conditions: read-out: Activity. The procedure, abridged: as §2
Series [4] concerns Mycolicibacterium fortuitum. Description: Antimycobacterial activity against Mycobacterium fortuitum ATCC 6841 after 72 hrs by broth microtiter dilution method. Type of series: functional. Conditions: ATCC 6841, 72 h. In short, it runs like this: as §1
Series [5] has as its system Mycolicibacterium phlei. The series can be described thus: Antimycobacterial activity against Mycobacterium phlei ATCC 19249 after 72 hrs by broth microtiter dilution method. Type of series: functional. Conditions: ATCC 19249, 72 h. In short, it runs like this:
as §1

Series [6] is described as follows: Selectivity index, ratio of IC50 for human MRC5 cells to MIC for Mycobacterium smegmatis ATCC 19420. Type of series: functional.

Each structure is given as a SMILES string. Converted amounts (≈) assume the structure as drawn.

As for `CCCCCCCCCCCCCCCc1cc(=O)c2ccccc2n1C`, the MIC in series [1] came out at 347 µM (≈ 128 µg/mL). The viability at 72 h, 100 µM in series [2] stood at 57.9%. The viability at 72 h, 30 µM in series [3] amounted to 79.8%.

As to `CCCCCCCCCCC/C=C/C=C/c1cc(=O)c2ccccc2n1C`, the MIC in series [1] was found to be 10.9 µM (≈ 3.98 µg/mL); in series [4] it was 2 µg/mL (≈ 5.47 µM); in series [5], 4 µg/mL (≈ 10.9 µM). Further, the viability at 72 h, 100 µM in series [2] is 18.5%. Also, in series [3], the viability at 72 h, 30 µM turned out to be 50.7%.

For the molecule `CCCCCCCC/C=C\CCc1cc(=O)c2ccccc2n1C`, the MIC in series [1] came out at 6.2 µM (≈ 2.02 µg/mL). For the same molecule, in series [2], the viability at 72 h, 100 µM stood at 85.6%. In addition, the viability at 72 h, 30 µM in series [3] was 88.3%. Moreover, the Selectivity Index in series [6] is > 20.

In series [1], `CCCCC/C=C\CCCCc1cc(=O)c2ccccc2n1C` returned an MIC of 12.9 µM (≈ 4.02 µg/mL). Moreover, in series [2], the viability at 72 h, 100 µM is 88.5%. Besides, in series [3], the viability at 72 h, 30 µM was determined as 94.9%.

For the molecule `NNC(=O)c1ccncc1` [ISONIAZID], the results for the MIC in series [4] and in series [5] were 1 µg/mL (≈ 7.29 µM) and 4 µg/mL (≈ 29.2 µM), respectively.

Molecule `CCCCCCCC/C=C\CCCCCCCc1cc(=O)c2ccccc2n1C` showed an MIC in series [1] of 20.3 µM (≈ 8.03 µg/mL). Besides, in series [2], the viability at 72 h, 100 µM is 0.4%. The viability at 72 h, 30 µM in series [3] came to 53.4%.

In turn, `CCCCCCCCCCCCCc1cc(=O)c2ccccc2n1C` registered an MIC in series [1] of 188 µM (≈ 64.1 µg/mL). The viability at 72 h, 100 µM in series [2] turned out to be 69.6%. The viability at 72 h, 30 µM in series [3] amounted to 102%.

`CCCCCC/C=C/c1cc(=O)c2ccccc2n1C`: it took 14.9 µM (≈ 4.01 µg/mL) to inhibit growth in series [1] (MIC). Also, the viability at 72 h, 100 µM in series [2] is 76.5%. For the same molecule, the viability at 72 h, 30 µM in series [3] turned out to be 96.8%.

Molecule `CCCCCCCCCC/C=C\CCCCCCCCc1cc(=O)c2ccccc2n1C` came in with a minimum inhibitory concentration (MIC) in series [1] of 293 µM (≈ 128 µg/mL). Besides, the viability at 72 h, 100 µM in series [2] is 91.5%. Further, in series [3], the viability at 72 h, 30 µM is 98.9%.

As to `CCCC/C=C\CCCCc1cc(=O)c2ccccc2n1C`, the MIC in series [1] was determined as 26.9 µM (≈ 8 µg/mL); in series [4] it was 8 µg/mL (≈ 26.9 µM); in series [5], 8 µg/mL (≈ 26.9 µM). In series [2], the viability at 72 h, 100 µM is 83.5%. In addition, the viability at 72 h, 30 µM in series [3] was found to be 96.8%.

In the case of `CC[C@@H](CO)NCCN[C@@H](CC)CO` [ETHAMBUTOL], the MIC in series [4] is 8 µg/mL (≈ 39.2 µM); in series [5] it was 4 µg/mL (≈ 19.6 µM).

Turning to `CCCCC/C=C/c1cc(=O)c2ccccc2n1C`, 62.7 µM (≈ 16 µg/mL) was the least that counted as inhibitory in series [1] (MIC). For the same molecule, the viability at 72 h, 100 µM in series [2] came to 77.2%. Further, the viability at 72 h, 30 µM in series [3] was 86.2%.

The molecule `CCCCCCCC/C=C\CCCc1cc(=O)c2ccccc2n1C` returned a minimal inhibitory concentration (MIC) in series [1] of 5.9 µM (≈ 2 µg/mL). Moreover, the viability at 72 h, 100 µM in series [2] turned out to be 32%. The viability at 72 h, 30 µM in series [3] stood at 76.3%.

`CCCCCCCCC/C=C\CCc1cc(=O)c2ccccc2n1C` had an MIC in series [1] of 5.9 µM (≈ 2 µg/mL). In series [2], the viability at 72 h, 100 µM is 82.1%. Further, in series [3], the viability at 72 h, 30 µM was determined as 89.7%. Also, the Selectivity Index in series [6] was > 20.

In turn, `CCCCCCCC/C=C\CCCCCCCCc1cc(=O)c2ccccc2n1C` returned an MIC in series [1] of 39.1 µM (≈ 16 µg/mL). The viability at 72 h, 100 µM in series [2] was found to be 25.5%. Further, the viability at 72 h, 30 µM in series [3] came out at 84.4%.

In series [1], `CCCCCC/C=C\CCCCc1cc(=O)c2ccccc2n1C` gave an MIC of 3.1 µM (≈ 1.01 µg/mL). Further, the viability at 72 h, 100 µM in series [2] came to 81.2%. Besides, in series [3], the viability at 72 h, 30 µM was 94.7%. In series [6], the Selectivity Index is > 20.

In series [1], `CC/C=C\CCCCCCCCCc1cc(=O)c2ccccc2n1C` showed an MIC of 5.9 µM (≈ 2 µg/mL). In series [2], the viability at 72 h, 100 µM came to 95.4%. The viability at 72 h, 30 µM in series [3] was determined as 95.3%. The Selectivity Index in series [6] is > 20.

Consider `CCCCC/C=C\C/C=C\CCCCCCCc1cc(=O)c2ccccc2n1C`, for which the values for the MIC in series [1], in series [4] and in series [5] were 5.1 µM (≈ 2.01 µg/mL), 4 µg/mL (≈ 10.2 µM) and 8 µg/mL (≈ 20.3 µM), respectively. For the same molecule, in series [2], the viability at 72 h, 100 µM is 0.4%. In addition, the viability at 72 h, 30 µM in series [3] is 44.2%.

On to `CCCCCCCCC/C=C\CCCCCCCCc1cc(=O)c2ccccc2n1C`, for which, in series [1], 151 µM (≈ 64.1 µg/mL) was the least that counted as inhibitory (MIC). Moreover, in series [2], the viability at 72 h, 100 µM amounted to 19.9%. For the same molecule, the viability at 72 h, 30 µM in series [3] was determined as 95.9%.

On to `CCCCCCCCC/C=C\CCCCc1cc(=O)c2ccccc2n1C`, for which the MIC in series [1] was found to be 2.7 µM (≈ 0.992 µg/mL). In addition, in series [2], the viability at 72 h, 100 µM came to 0.8%. Moreover, in series [3], the viability at 72 h, 30 µM was found to be 46.6%.

Consider `CCCCCCCCCCCCCCCCCc1cc(=O)c2ccccc2n1C`, for which, in series [1], the MIC is > 322 µM. In series [2], the viability at 72 h, 100 µM turned out to be 95.2%. The viability at 72 h, 30 µM in series [3] worked out at 100%.

For `CCCCC/C=C\CCCCCCc1cc(=O)c2ccccc2n1C` [EVOCARPINE], the MIC in series [1] came out at 5.9 µM (≈ 2 µg/mL); in series [4], 2 µg/mL (≈ 5.89 µM); in series [5], 2 µg/mL (≈ 5.89 µM). Moreover, the viability at 72 h, 100 µM in series [2] amounted to 87.6%. Further, the viability at 72 h, 30 µM in series [3] was found to be 94%.

Regarding `CCCCCC/C=C\CCc1cc(=O)c2ccccc2n1C`, inhibition of growth in series [1] (MIC) required 53.9 µM (≈ 16 µg/mL). Also, the viability at 72 h, 100 µM in series [2] turned out to be 47.9%. Moreover, the viability at 72 h, 30 µM in series [3] came to 73.8%.

In series [1], `CCCCCCCCCC/C=C/C=C/c1cc(=O)c2ccccc2n1C` yielded an MIC of 182 µM (≈ 64.1 µg/mL). In addition, the viability at 72 h, 100 µM in series [2] turned out to be 32.5%. For the same molecule, the viability at 72 h, 30 µM in series [3] turned out to be 73.8%.

For `CCCCCCCCCC/C=C\CCc1cc(=O)c2ccccc2n1C`, the results for the MIC in series [1], in series [4] and in series [5] were 2.8 µM (≈ 0.99 µg/mL), 1 µg/mL (≈ 2.83 µM) and 1 µg/mL (≈ 2.83 µM), respectively. Further, the viability at 72 h, 100 µM in series [2] is 4.9%. The viability at 72 h, 30 µM in series [3] came out at 55.1%.
